Measured values taken from ChEMBL document CHEMBL1151775, “Inhibition of aquaporin 4 by antiepileptic drugs” (Bioorg Med Chem, 2009).

Columns and labels:
Format in all cases: cell-based
[1] = tested on: Oocyte; assay: Inhibition of human aquaporin 4 M23 isoform expressed in Xenopus laevis oocytes at 20 uM
Procedure, shortened: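 Oocytes injected with 30 nL hAQP4b cRNA (0.1 µg/µL) or water sham, cultured 48 h at 18 C in MBS. Exposure to 20 µM compound (0.1% DMSO) for 2 h, then hypotonic challenge by dilution with buffer-free solution of matching inhibitor/DMSO. Oocyte area imaged each 60 s for 4 min, converted to volume. Osmotic permeability-based percent inhibition versus blank and sham; single-tail ANOVA, P < 0.05.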

[2] = tested on: Oocyte; assay: (§1) Inhibition of human aquaporin 4 M23 isoform expressed in Xenopus laevis oocytes
Procedure, shortened: (§2)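 hAQP4b cRNA (0.1 µg/µL, 30 nL) or water (sham) injected into oocytes, kept 48 h at 18 C in MBS. Oocytes preincubated 2 h with ligand at 0.1, 1, 5, 10, 20 or 100 µM, 0.1% DMSO final, then diluted with buffer-free hypotonic solution. Swelling imaged every 60 s up to 4 min; n = 5 oocytes. Percent inhibition relative to blank and sham Pf fit sigmoidally for apparent IC50.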

[3] = as §1; conditions: oocyte; procedure, shortened: as §2

Compound | inhibition [1] [%] | Imax [2] [%] | IC50 [3] [µM]
NS(=O)(=O)Cc1noc2ccccc12 [ZONISAMIDE] | 48 | 48 | 3.3
CC(=O)Nc1nnc(S(N)(=O)=O)s1 [ACETAZOLAMIDE] | 78 | 86 | 0.86
O=C1NC(=O)C(c2ccccc2)(c2ccccc2)N1 [PHENYTOIN] | 58 | 60 | 9.8
NC(=O)N1c2ccccc2C2OC2c2ccccc21 (stereo not drawn) | 40 |  | 
NC(=O)N1c2ccccc2CC(=O)c2ccccc21 | 33 |  | 
Nc1nnc(-c2cccc(Cl)c2Cl)c(N)n1 [LAMOTRIGINE] | 54 | 64 | 8.1
CCCC(CCC)C(=O)O | 40 |  | 
CC1(C)O[C@@H]2[C@@H](CO[C@@]3(COS(N)(=O)=O)OC(C)(C)O[C@@H]23)O1 [TOPIRAMATE] | 67 | 75 | 10
